Experiment [1] has as its target 5-hydroxytryptamine receptor 7 (Homo sapiens, UniProt P34969). In words: Displacement of [3H]-5-CT from human 5-HT7b receptor expressed in HEK293 cells by radioligand binding assay. The class given is cell-based. In a few lines: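 Membranes from HEK-293 cells stably expressing human 5-HT7b receptor, with [3H]-5-CT (93.0 Ci/mmol) as radioligand. Full competition used 7–9 concentrations of test compound, each run in triplicate. Ki was derived from the inhibition.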

Experiment [2] concerns the target T1, 5-hydroxytryptamine receptor 1A (Rattus norvegicus) (UniProt P19327).
T1 sequence (whole entry): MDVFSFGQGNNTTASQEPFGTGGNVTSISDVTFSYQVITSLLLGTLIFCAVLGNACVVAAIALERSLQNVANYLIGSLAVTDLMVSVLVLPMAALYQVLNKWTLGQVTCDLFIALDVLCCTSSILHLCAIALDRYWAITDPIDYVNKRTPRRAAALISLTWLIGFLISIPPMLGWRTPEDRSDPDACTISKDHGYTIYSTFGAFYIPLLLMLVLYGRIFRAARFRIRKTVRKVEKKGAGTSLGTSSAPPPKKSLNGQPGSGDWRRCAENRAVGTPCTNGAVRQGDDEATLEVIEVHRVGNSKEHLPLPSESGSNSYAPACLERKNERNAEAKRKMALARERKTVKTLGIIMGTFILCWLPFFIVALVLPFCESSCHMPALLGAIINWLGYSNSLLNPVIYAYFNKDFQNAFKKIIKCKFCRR
The experiment in a line: Displacement of [3H]8-OH-DPAT from 5HT1A receptor in rat hippocampal membrane at 10^-6 M by radioligand binding assay. As to conditions: Hippocampus. The class given is cell membranes. Put shortly:
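Single-point screen at 1 µM on rat hippocampal membranes, reported as % inhibition of [3H]-8-OH-DPAT (170 Ci/mmol) binding. Non-specific binding was defined with 10 µM 5-HT. Compounds inhibiting at least 85% went on to full competition.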

Experiment [3] addresses 5-hydroxytryptamine receptor 2A (Rattus norvegicus) (UniProt P14842). The experiment in a line: Displacement of [3H]ketanserin from 5HT2A receptor in rat cortex membrane at 10^-6 M by radioligand binding assay. The class given is cell membranes. In a few lines: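 Single-point screen at 1 µM, reported as % inhibition of [3H]-ketanserin (88.0 Ci/mmol) binding. Non-specific binding was defined with 1 µM methysergide. Compounds inhibiting at least 85% went on to full competition.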

Experiment [4] concerns the target T2, 5-hydroxytryptamine receptor 1A (Rattus norvegicus, UniProt P19327).
T2 sequence (P19327 whole entry): T1 sequence (whole entry)
The experiment in a line: Displacement of [3H]8-OH-DPAT from 5HT1A receptor in rat hippocampal membrane by radioligand binding assay. The class given is cell membranes, Hippocampus. In a few lines: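 Rat hippocampal membranes were incubated with [3H]-8-OH-DPAT (170 Ci/mmol), with 10 µM 5-HT for non-specific binding. Competition used 7–9 test concentrations, each in triplicate, to give Ki. Values are means of three experiments run in triplicate.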

Sequence of 5-hydroxytryptamine receptor 2A (Rattus norvegicus) (P14842 whole entry): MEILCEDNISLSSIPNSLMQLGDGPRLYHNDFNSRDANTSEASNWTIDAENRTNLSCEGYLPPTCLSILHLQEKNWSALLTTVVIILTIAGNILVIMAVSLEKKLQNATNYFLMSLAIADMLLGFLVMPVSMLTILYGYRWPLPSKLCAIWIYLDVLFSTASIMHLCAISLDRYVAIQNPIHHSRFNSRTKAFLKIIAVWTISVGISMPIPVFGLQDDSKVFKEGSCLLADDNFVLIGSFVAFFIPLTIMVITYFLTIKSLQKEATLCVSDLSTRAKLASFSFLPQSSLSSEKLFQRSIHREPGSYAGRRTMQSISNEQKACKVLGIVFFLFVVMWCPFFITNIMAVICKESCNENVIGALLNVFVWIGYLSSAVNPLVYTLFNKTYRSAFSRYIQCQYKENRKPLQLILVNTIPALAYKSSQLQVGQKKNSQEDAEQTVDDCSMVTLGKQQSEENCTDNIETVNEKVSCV
Sequence of 5-hydroxytryptamine receptor 7 (P34969 whole entry): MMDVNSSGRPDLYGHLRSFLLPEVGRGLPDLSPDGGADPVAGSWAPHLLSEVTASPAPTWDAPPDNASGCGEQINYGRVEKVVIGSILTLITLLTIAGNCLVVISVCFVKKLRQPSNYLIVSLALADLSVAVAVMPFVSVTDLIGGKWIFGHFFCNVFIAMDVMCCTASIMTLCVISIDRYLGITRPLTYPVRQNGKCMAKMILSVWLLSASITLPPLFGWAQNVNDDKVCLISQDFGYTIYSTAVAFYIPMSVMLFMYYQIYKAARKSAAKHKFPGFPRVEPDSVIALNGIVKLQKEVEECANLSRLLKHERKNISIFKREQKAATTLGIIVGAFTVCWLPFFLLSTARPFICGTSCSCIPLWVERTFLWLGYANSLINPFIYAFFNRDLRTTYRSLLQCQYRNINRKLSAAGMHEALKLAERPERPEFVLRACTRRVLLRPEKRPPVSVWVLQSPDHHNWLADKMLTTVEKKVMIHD

`Cc1ccccc1N1CCN(CCCCn2cnc3c(cnc4ccccc43)c2=O)CC1`: the values for the Ki in experiment [1] and in experiment [4] were 296 nM and 52 nM, respectively. Also, the inhibition is 96% in experiment [2] and 82% in experiment [3].
On to `O=c1c2cnc3ccccc3c2ncn1CCCCN1CCN(c2ccccc2F)CC1`, for which the values for the Ki in experiment [1] and in experiment [4] were 739 nM and 63 nM, respectively. In addition, the inhibition in experiment [2] turned out to be 96%; in experiment [3], 79%.
In the same order, the values of `COc1cccc(N2CCN(CCCCn3cnc4c(cnc5ccccc54)c3=O)CC2)c1` are 484 nM, 31 nM, 90% and 76%.
On to `O=c1c2cnc3ccccc3c2ncn1CCCCN1CCN(c2cccc(C(F)(F)F)c2)CC1`, for which the inhibitory constant (Ki) in experiment [1] was found to be 418 nM; in experiment [4] it was 127 nM. The values for the inhibition in experiment [2] and in experiment [3] were 89% and 61%, respectively.
In the case of `O=c1c2cnc3ccccc3c2ncn1CCCCN1CCN(c2ccccc2)CC1`, the results for the Ki in experiment [1] and in experiment [4] were 612 nM and 28 nM, respectively. The inhibition in experiment [2] is 93%; in experiment [3], 76%.
As for `O=c1c2cnc3ccccc3c2ncn1CCCCN1CCN(c2ccccc2Cl)CC1`, the Ki in experiment [1] is 153 nM; in experiment [4], 17 nM. Moreover, the inhibition turned out to be 92% in experiment [2] and 72% in experiment [3].
Turning to `COc1ccccc1N1CCN(CCCCn2cnc3c(cnc4ccccc43)c2=O)CC1`, the inhibitory constant (Ki) in experiment [1] turned out to be 276 nM; in experiment [4] it was 6 nM. Also, the inhibition is 97% in experiment [2] and 64% in experiment [3].
Turning to `O=c1c2cnc3ccccc3c2ncn1CCCCN1CCN(c2cccc(Cl)c2)CC1`, the inhibitory constant (Ki) in experiment [1] is 184 nM; in experiment [4], 34 nM. Moreover, the results for the inhibition in experiment [2] and in experiment [3] were 96% and 84%, respectively.

For the origin of these results see ChEMBL document CHEMBL1811770, “Synthesis and structural investigation of some pyrimido[5,4-c]quinolin-4(3H)-one derivatives with a long-chain arylpiperazine moiety as potent 5-HT(1A/2A) and 5-HT(7) receptor ligands” (Eur J Med Chem, 2011).
